Screens: PubChem BioAssay, several laboratories
KCNQ1 block: inhibitors of human KCNQ1 potassium channel; P51787; CHO-K1 KCNQ1, FluxOR thallium flux fluorescence; active compounds read high; AID 2642; 1.3% of 310,000 active; B-score at 10 µM;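 active = compounds whose thallium flux B-score, printed positive for inhibition, exceeds three library SD while starting fluorescence stays within three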;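 note: channel opened by potassium depolarization with thallium stimulus after 20 min compound exposure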
hERG rescue: shields human hERG channel from block by proarrhythmic agents. CHO-hERG, FluxOR thallium flux, dofetilide IC70 present. activation (rescue from dofetilide block), less the hit threshold, % at 10 µM. 0.51% of 310,000 active;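 active = activation above the mean of controls blocked by dofetilide plus 5 SD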;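 note: thallium influx through hERG after potassium depolarization seen as dye fluorescence rise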
Target sequence (Q12809 whole entry, looked up): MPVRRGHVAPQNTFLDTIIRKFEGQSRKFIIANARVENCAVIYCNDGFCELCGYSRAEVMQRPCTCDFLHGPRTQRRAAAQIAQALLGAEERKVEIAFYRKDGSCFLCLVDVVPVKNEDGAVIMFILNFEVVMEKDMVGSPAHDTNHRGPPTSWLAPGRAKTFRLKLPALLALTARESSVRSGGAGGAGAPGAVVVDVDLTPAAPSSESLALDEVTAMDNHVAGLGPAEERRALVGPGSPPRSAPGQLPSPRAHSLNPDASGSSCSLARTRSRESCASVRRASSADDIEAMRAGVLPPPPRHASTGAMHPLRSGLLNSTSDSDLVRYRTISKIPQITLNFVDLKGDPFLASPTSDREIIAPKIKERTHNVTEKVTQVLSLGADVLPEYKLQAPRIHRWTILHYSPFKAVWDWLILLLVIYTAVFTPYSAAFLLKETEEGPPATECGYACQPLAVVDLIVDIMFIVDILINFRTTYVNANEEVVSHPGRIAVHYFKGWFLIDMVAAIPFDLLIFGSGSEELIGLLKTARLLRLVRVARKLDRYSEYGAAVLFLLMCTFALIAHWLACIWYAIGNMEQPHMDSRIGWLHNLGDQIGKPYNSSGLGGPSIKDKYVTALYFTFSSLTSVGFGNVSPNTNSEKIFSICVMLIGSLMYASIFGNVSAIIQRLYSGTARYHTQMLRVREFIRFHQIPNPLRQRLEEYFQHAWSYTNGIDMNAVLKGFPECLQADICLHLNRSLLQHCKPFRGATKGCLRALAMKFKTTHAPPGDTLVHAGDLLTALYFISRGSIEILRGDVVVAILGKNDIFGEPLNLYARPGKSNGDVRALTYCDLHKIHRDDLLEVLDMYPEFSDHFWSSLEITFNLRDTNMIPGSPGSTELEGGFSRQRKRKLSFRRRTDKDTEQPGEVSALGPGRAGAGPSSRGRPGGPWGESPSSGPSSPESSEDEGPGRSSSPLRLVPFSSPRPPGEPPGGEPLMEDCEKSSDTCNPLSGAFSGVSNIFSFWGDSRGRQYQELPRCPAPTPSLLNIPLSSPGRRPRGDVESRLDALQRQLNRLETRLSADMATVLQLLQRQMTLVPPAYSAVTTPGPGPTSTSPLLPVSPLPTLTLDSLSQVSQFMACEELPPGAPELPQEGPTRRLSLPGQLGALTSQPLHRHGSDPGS
KCNQ1 act: potentiates or activates the human KCNQ1 potassium channel | P51787 | CHO-K1 KCNQ1, thallium flux FluxOR fluorescence; active compounds read high | B-score at 10 µM | 0.35% of 310,000 active;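 active = fluorescence ratio B-score, a plate-corrected score, at least three library SD, with initial intensity B-score within 5 SD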
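Medium – assay buffer, equal DMSO in all wells · Material – CHO-K1 cell line with stable KCNQ1 potassium channel expression · Signal – kinetic FluxOR thallium fluorescence, 10-s 1-Hz baseline, 110-s post-stimulus read · Compound – single concentration per compound, DMSO matched to controls · Schedule – 37 °C overnight plating, 90-min dark dye load, 20-min compound pretreatment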
PHOSPHO1 inh: inhibitors of human PHOSPHO1 phosphatase; inhibition, % at 13.3 µM; AID 1565; Q8TCT1; 1.1% of 290,000 active; recombinant PHOSPHO1, absorbance phosphatase assay; in the data active = inhibition above about 60%
KCNK3 block: human KCNK3 channel inhibition, primary screen; CHO-KCNK3 thallium flux, FluxOR fluorescence; active compounds read low; B-score at 10 µM; 0.84% of 340,000 active; AID 602410;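 active = B-score under library mean minus 4 SD, starting fluorescence ratio at most library mean plus 5 SD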;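 note: more negative B-score means stronger inhibition of thallium flux through KCNK3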
KCNK9 inh: human KCNK9 channel inhibition; HEK293 KCNK9, FluxOR thallium flux fluorescence; active compounds read low; 1.2% of 310,000 active; B-score at 10 µM; Q9NPC2;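 active = ratio B-score over 3 SD below the library mean, with starting fluorescence within 5 SD of its mean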;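 note: negative B-score means less thallium flux so channel inhibition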
KCNK3 inh conf: confirmation of human KCNK3 two-pore domain potassium channel inhibitors; shares compounds with KCNK3 block; CHO-KCNK3 thallium flux, FluxOR fluorescence; 0% buffer, 100% carvedilol maximal block; ratio percent of control, % at 10 µM; 99% of 2,400 active;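 active = ratio percent of control, averaged over triplicates, above buffer control mean plus 5 SD, cut at about 64% in these data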;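 note: ratio is the fluorescence rise from min to max over baseline after thallium stimulus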
KCNK3 uninduced: counter-screen for KCNK3 inhibitors: effect in non-induced cells. thallium flux ratio (lower = more inhibition) at 10 µM. shares compounds with KCNK3 block. non-induced KCNK3 parental cells, FluxOR thallium flux; active compounds read low. 40% of 2,400 active. AID 651747;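 active = thallium flux ratio, averaged over three wells, more than 5 SD below the buffer control mean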;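 note: host cells are CHO cells without KCNK3 induction; ratio is peak minus trough fluorescence over baseline then normalized to buffer controls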
* marks the source's active call; other numbers are inactive results; i = inactive; · = no result shown. Compounds with a hit are over-represented: about 4% of the library has one in this group of screens.

SMILES	KCNQ1 block	hERG rescue	KCNQ1 act	PHOSPHO1 inh	KCNK3 block	KCNK9 inh	KCNK3 inh conf	KCNK3 uninduced
N#CCC(=O)N/N=C/c1c(-c2ccccc2)n(-c2ccccc2)c2ccccc12	i	-7	i	47	-9.6*	i	97*	i
Cc1nn(Cc2ccc(Cl)cc2)c(C)c1NC(=O)c1noc2c1CCc1ccccc1-2	i	-8	i	-2	-8.7*	i	117*	i
O=C(N/N=C/c1c[nH]c2ccccc12)c1ccn(Cc2ccc(Cl)cc2)n1	i	-16	i	27	-11*	i	98*	0.15*
Cn1cccc1-c1nc2ccccc2n1Cc1ccccc1	i	-6	i	-10	i	i	·	·
CC(C)c1ccc(/C=C/C(=O)NC(=S)NN2CCOCC2)cc1	i	-9	i	22	i	i	·	·
O=C(C=Cc1ccccc1)c1cccs1	·	·	·	·	i	·	·	·
c1ccc(COn2nnc3ccccc32)c(COn2nnc3ccccc32)c1	i	-10	i	-15	-9.7*	i	102*	i
Cc1ccc(NC(=O)[C@H](CC(C)C)NC(=O)[C@@H]2Cc3ccccc3CN2)cc1	i	-11	i	37	i	i	·	·
O=C(COc1cccc2c1CCNC2=O)Nc1ccc(Cl)cc1	i	-5	i	·	i	i	·	·
O=C(COc1ccc(-c2nnco2)cc1)N1CCN(S(=O)(=O)c2ccccc2)CC1	i	1	i	26	i	i	·	·
CC1=NN2C(=N)/C(=C\c3cc(C)n(Cc4ccccc4)c3C)C(=O)N=C2S1	i	-4	i	24	i	i	·	·
CCCCNc1c(-c2ccc(OC)c(SC3CCCCC3)c2)nc2cc(C)ccn12	i	-8	i	·	i	i	·	·
O=C(CSc1nc2ccccc2c(=O)n1Cc1ccco1)NCCN1C(=O)CSC1=O	i	-5	i	6	i	i	·	·
Cc1ccc(C(=O)Nc2ccc(Br)c(C(F)(F)F)c2)cc1	i	-22	i	18	-9.3*	i	120*	i
C/C(=N\Nc1cccc2cccnc12)c1ccccc1O	i	-7	i	-43	-10*	i	108*	i
CSc1ccccc1C(=O)Nc1ccc(C)c(C)c1	i	-5	i	-20	-8.9*	i	87*	i
CCOc1ccc(-c2c(=O)n(OCC)c3ccccc3[n+]2[O-])cc1	i	-4	i	18	i	i	·	·
COn1c(=O)c(-c2cccs2)[n+]([O-])c2ccccc21	i	-11	i	14	-10*	i	87*	0.11*
O=C(O)C1C2C=CC(C2)C1C(=O)NCc1ccc2c(c1)OCO2 (configuration not stated)	i	-1	i	45	-8.9*	i	90*	i
COc1ccc(S(=O)(=O)ON=C2CC(C)(C)N(C(C)=O)C(C)(C)C2)cc1	i	-6	i	-17	i	i	·	·
CC1([N+](=O)[O-])COC(C=Cc2ccccc2)OC1 (configuration not stated)	·	·	·	·	i	·	·	·
Cc1ccccc1CC(=O)c1ccc(O)c(C)c1O	i	-12	i	20	-13*	i	115*	0.15*
CCCCCCSc1nnc(N)s1	i	-9	i	52	i	i	·	·
COc1cc2c(cc1OC)CN(C1CCCN(Cc3cccc(C(C)=O)c3)C1)CC2 (configuration not stated)	·	·	·	·	i	·	·	·
CCOC(=O)c1c(CSc2ccc(CC)cc2)oc2ccc(O)c(CN(C)C)c12	8*	-27	i	20	-9.1*	-7.4*	120*	0.16*
SMILES	KCNQ1 block	hERG rescue	KCNQ1 act	PHOSPHO1 inh	KCNK3 block	KCNK9 inh	KCNK3 inh conf	KCNK3 uninduced
COc1ccc(/C=N/NC(=O)CCCOc2ccc(Cl)cc2Cl)cc1	i	-5	i	2	i	i	·	·
COCCNC(=S)N/N=C/c1c2ccccc2cc2ccccc12	i	-27	i	9	-14*	i	110*	i
CC(C)(C)OC(=O)NCCCCCc1nnc(SCC(=O)Nc2cccc(Cl)c2)o1	i	-17	i	-42	-9.2*	i	117*	0.15*
CCC(C)(c1ccc(C(=O)OC)s1)c1ccc(C(=O)OC)s1	i	-7	i	18	-9.1*	i	119*	0.14*
COc1ccc(N(C(=O)c2snc(C(N)=O)c2N)C(C(=O)NCC2CCCO2)c2ccc(C)o2)cc1OC (configuration not stated)	i	-5	i	32	i	i	·	·
S=C(Nc1ccccc1)Nc1ccc(OCc2ccccc2)cc1	i	-12	i	33	i	i	·	·
O=C(CCCCl)N1CCc2[nH]c3ccccc3c2C1	·	·	·	·	i	·	·	·
COc1ccc2c(c1)cc1n2CCN=C1N	i	-4	i	-26	i	i	·	·
CCN1CCN(c2ccc(S(=O)(=O)N3CCOCC3)cc2NC(=O)/C=C/c2ccc(OC)cc2OC)CC1	i	-17	i	·	i	i	·	·
O=C(Nc1nc(-c2ccccc2)cs1)C1c2ccccc2Oc2ccccc21	i	-14	i	6	-8.8*	-7.2*	119*	i
C/C(CC(=O)Nc1ccc(Cl)cc1Cl)=N\NC(=O)c1ccco1	i	-7	i	3	i	i	·	·
O=C(N/N=C/c1c[nH]c2ccc(Br)cc12)c1ccn(Cc2ccc(Cl)cc2Cl)n1	i	-12	i	-2	-9.8*	-7.2*	79*	i
CCOc1ccc(S(=O)(=O)N(C)CC(=O)NCc2ccc3c(c2)OCO3)cc1	i	-7	i	14	i	i	·	·
COc1cc2c(cc1NC(=O)c1ccc(C(C)(C)C)cc1)CCCC2	i	1	i	25	-10*	i	105*	i
N#Cc1nc(COc2ccc(Br)cc2)oc1N1CCCCCC1	i	-7	i	-4	-15*	i	82*	i
Nc1[nH]c2cc([N+](=O)[O-])ccc2c1-c1ccccn1	i	-25	i	6	-10*	i	115*	0.14*
